We go through twelve molecules from ChEMBL document CHEMBL1142228, “Alternative chemical modifications reverse the binding orientation of a pharmacophore scaffold in the active site of macrophage migration inhibitory factor” (J Biol Chem, 2007).

Test [1] concerns the target T1, Macrophage migration inhibitory factor (Homo sapiens, UniProt P14174).
T1 sequence (P14174 whole entry): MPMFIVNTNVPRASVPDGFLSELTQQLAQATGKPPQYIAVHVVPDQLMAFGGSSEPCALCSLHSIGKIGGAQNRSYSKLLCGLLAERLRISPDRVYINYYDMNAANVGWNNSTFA
Briefly: Inhibition of MIF-mediated dopachrome tautomerase activity. In short, it runs like this: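 l-Dopachrome methyl ester substrate (2.4 mm prepared stock, from sodium periodate oxidation of l-3,4-dihydroxyphenylalanine methyl ester) added to recombinant MIF (50 nm) in 50 mm potassium phosphate, pH 6, 0.5 mm EDTA at room temperature.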

The subject of a further test is Mus musculus. Briefly: Increase in survival rate in cecal ligation and puncture-induced peritonitis mouse model administered twice a day after 24 hrs of sepsis induction at 3.5 mg/kg, ip for 3 days. In kind it is functional. The following applies: route intraperitoneal. In short, it runs like this:
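Mice anaesthetised with ketamine 100 mg/kg plus xylazine 8 mg/kg im. Cecum ligated below the ileocecal valve and punctured once with a 22-gauge needle. Post-surgery: Premaxin 0.5 mg/kg sc and saline 20 ml/kg sc. Dosing ip in 20% aqueous DMSO vehicle began 24 h post-CLP, twice daily for 3 days. n = 13 per group; survival followed 2 weeks.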

Test [2] deals with Transcription factor p65 (Mus musculus) (UniProt Q04207). In words: Inhibition of NF-kappaB activation in LPS-induced mouse RAW264.7 cells by electrophoretic mobility shift assay.
Chain of Transcription factor p65 (Mus musculus) (Q04207 whole entry, looked up): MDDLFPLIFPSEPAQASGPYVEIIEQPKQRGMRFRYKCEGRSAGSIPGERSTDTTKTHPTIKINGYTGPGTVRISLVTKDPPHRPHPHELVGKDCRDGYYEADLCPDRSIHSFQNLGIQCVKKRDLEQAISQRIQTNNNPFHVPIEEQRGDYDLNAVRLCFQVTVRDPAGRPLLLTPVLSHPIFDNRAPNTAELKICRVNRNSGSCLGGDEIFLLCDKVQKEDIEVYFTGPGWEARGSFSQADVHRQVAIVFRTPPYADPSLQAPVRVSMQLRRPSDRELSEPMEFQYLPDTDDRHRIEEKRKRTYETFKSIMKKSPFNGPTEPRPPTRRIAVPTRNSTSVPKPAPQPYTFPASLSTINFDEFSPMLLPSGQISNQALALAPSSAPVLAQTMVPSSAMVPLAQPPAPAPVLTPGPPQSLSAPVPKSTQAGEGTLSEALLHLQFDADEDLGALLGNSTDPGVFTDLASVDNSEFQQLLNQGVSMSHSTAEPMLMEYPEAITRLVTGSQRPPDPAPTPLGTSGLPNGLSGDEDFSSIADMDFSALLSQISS

Take `O=C(O/N=C/c1ccc(O)cc1)C1CC=CCC1` (stereo not drawn): half-maximal inhibition in test [1] (IC50) required 3.4 µM. On the same count and under the same terms, the figure for `O=C(O/N=C/c1ccc(O)cc1)C1CCCC1` is 4 µM. In turn, `CC(C)CC(=O)O/N=C/c1ccc(O)cc1` came in with an IC50 in test [1] of 7 µM.

With `CCCCC(=O)O/N=C/c1ccc(O)cc1`, the IC50 in test [1] came out at 14.5 µM. In the case of `CC(C)(C)CC(=O)O/N=C/c1ccc(O)cc1`, the IC50 in test [1] amounted to 7 µM. Turning to `O=C(O/N=C/c1ccc(O)cc1)C1CCC1`, the IC50 in test [1] is 11 µM. The same measure, in the same setting: the same measure for `CC(C)C(=O)O/N=C/c1ccc(O)cc1`: 25 µM; for `O=C(CCC1CCCCC1)O/N=C/c1ccc(O)cc1`: 3 µM. Molecule `O=C(O/N=C/c1ccc(O)cc1)c1ccccc1` came in with an IC50 in test [1] of 7 µM. As for `O=C(O/N=C/c1ccc(O)cc1)C1CCCCC1`, the survival at 3.5 mg/kg with Mus musculus is 70%. The Activity entry in test [2] is “Dose-dependent effect”. `CC(=O)O/N=C/c1ccc(O)cc1` gave an IC50 in test [1] of 147 µM.

With `CC(C)(C)C(=O)O/N=C/c1ccc(O)cc1`, the IC50 in test [1] worked out at 113 µM.
